Assays:
Format in all cases: functional
Rattus norvegicus [1] = species on record: Rattus norvegicus; experiment: Dose required to reduce the lowering of the arterial blood pressure caused by PAF by 50 %.; conditions: read-out: ID50 (the source's name)
Method in brief: (§1)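 Male Sprague-Dawley rats (180–220 g) were anesthetized with pentobarbital (50 mg/kg ip), and blood pressure was recorded from the left carotid artery. Compound in saline (1 mL/kg) was given iv via a femoral vein 3 min before PAF (0.5 µg/kg iv). ID50 came from linear regression of one curve with ≥4 doses (15–85% inhibition), each point the mean of ≥2 experiments.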

Oryctolagus cuniculus = species on record: Oryctolagus cuniculus; experiment: Concentration required to inhibit PAF-induced maximum aggregation by 50%
Method in brief: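 Platelet-rich plasma was prepared by centrifuging blood at 250 g for 10 min at 4 °C, then diluted with platelet-poor plasma (3000g, 10 min) to 3.5 × 10^5 platelets/mm3. Aggregation was induced with C18-PAF (1.5 × 10^-8 M) and read in an aggregometer as maximum aggregation. IC50 came from linear regression of one curve with ≥4 points (15–85% inhibition), each point the mean of 1–3 experiments.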

Rattus norvegicus [2] = experiment: Dose required to reduce the lowering of the arterial blood pressure caused by PAF by 50 % in rats intravenously; conditions: iv, read-out: ID50 (the source's name); method in brief: as §1
Rattus norvegicus [3] = species on record: Rattus norvegicus; experiment: % of rats exhibiting diarrhea
Method in brief: (§2)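 Female Wistar rats (180–220 g) were fasted overnight and given 30 mg TNBS in 0.25 mL 50% ethanol intrarectally by cannula inserted 8 cm, under anesthesia. Compounds were dosed orally in 1% methylcellulose for 5 days before induction and 24 h after. Colons were removed at 48 h and blind-scored 0–10 for macroscopic damage. Diarrhea was analyzed by χ2, means by ANOVA, and scores by Mann–Whitney.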

Rattus norvegicus [4] = species on record: Rattus norvegicus; experiment: Colonic weight was measured in rats; method in brief: as §2
Rattus norvegicus [5] = species on record: Rattus norvegicus; experiment: Effect of compound on myeloperoxidase activity was evaluated in rat; method in brief: as §2
Rattus norvegicus [6] = species on record: Rattus norvegicus; experiment: Damage to the colon observed after 48 hr after colitis induction in rats; method in brief: as §2
Rattus norvegicus [7] = species on record: Rattus norvegicus; experiment: Effect of compound on LTB4 production was measured in rat; method in brief: as §2

SMILES | IC50 (Oryctolagus cuniculus) [nM] | ED50 (Rattus norvegicus [1]) [mg/kg] | also measured
CCOC(=O)[C@H](CC(C)C)N(Cc1ccc(/N=N\c2ccc(O)c(C(=O)O)c2)cc1)S(=O)(=O)c1ccc(Cn2c(C)nc3cnccc32)cc1 | 490 | 1.31 | –
CCOC(=O)[C@H](CC(C)C)N(C(=O)c1ccc(N)cc1)S(=O)(=O)c1ccc(Cn2c(C)nc3cnccc32)cc1 | 30 | – | –
CCOC[C@H](CC(C)C)N(Cc1ccc(/N=N\c2ccc(O)c(C(=O)O)c2)cc1)S(=O)(=O)c1ccc(Cn2c(C)nc3cnccc32)cc1 | 400 | 2.51 | –
Cc1nc2cnccc2n1CC1CCN(C(=O)C(C)c2ccc(N)cc2)CC1 (stereo unspecified) | 430 | 1.47 | –
Cc1nc2cnccc2n1CC1CCN(C(=O)CC(C)(C)c2ccc(/N=N\c3ccc(O)c(C(=O)O)c3)cc2)CC1 | 1600 | 0.11 | –
CCOC(=O)N(CC(=O)N1CCC(Cn2c(C)nc3cnccc32)CC1)c1ccc(N)cc1 | 250 | – | –
CCOC(=O)NC(CC(=O)N1CCC(Cn2c(C)nc3cnccc32)CC1)c1ccc(N)cc1 (stereo unspecified) | 270 | 0.13 | –
CCOC[C@H](CC(C)C)N(C(=O)c1ccc(N)cc1)S(=O)(=O)c1ccc(Cn2c(C)nc3cnccc32)cc1 | 1280 | – | ED50 (Rattus norvegicus [2]): 0.3 mg/kg
Cc1nc2cnccc2n1CC1CCN(C(=O)CN(CC(C)C)S(=O)(=O)c2ccc(N)cc2)CC1 | 610 | – | ED50 (Rattus norvegicus [2]): 0.029 mg/kg
Cc1nc2cnccc2n1CC1CCN(C(=O)NCc2ccc(N)cc2)CC1 | 1550 | 2.42 | –
Cc1nc2cnccc2n1Cc1ccc(S(=O)(=O)N(C)[C@@H](CC(C)C)C(=O)NCc2cccc(N)c2)cc1 | 250 | – | ED50 (Rattus norvegicus [2]): 0.28 mg/kg
C/C(=C\C(=O)N1CCC(Cn2c(C)nc3cnccc32)CC1)c1ccc(N)cc1 | 60 | 0.17 | –
Cc1nc2cnccc2n1CC1CCN(C(=O)NC(C)c2ccc(N)cc2)CC1 (stereo unspecified) | 1600 | – | –
Cc1nc2cnccc2n1CC1CCN(C(=O)/C=C(/c2ccccc2)c2cccc(N)c2)CC1 | 190 | – | –
CCOC(=O)[C@H](CC(C)C)N(C(=O)c1ccc(/N=N\c2ccc(O)c(C(=O)O)c2)cc1)S(=O)(=O)c1ccc(Cn2c(C)nc3cnccc32)cc1 | 1470 | 0.47 | –
Cc1nc2cnccc2n1CC1CCN(C(=O)CN(c2ccccc2)S(=O)(=O)c2ccc(/N=N\c3ccc(O)c(C(=O)O)c3)cc2)CC1 | 4010 | 0.19 | –
Cc1nc2cnccc2n1Cc1ccc(S(=O)(=O)N(C)c2cccc(N)c2)cc1 | 300 | – | ED50 (Rattus norvegicus [2]): 0.22 mg/kg
Cc1nc2cnccc2n1CC1CCN(C(=O)CC(C)(C)c2ccc(N)cc2)CC1 | 19 | – | –
Cc1nc2cnccc2n1CC1CCN(C(=O)CN(c2ccccc2)S(=O)(=O)c2ccc(N)cc2)CC1 | 75 | – | –
Cc1nc2cnccc2n1CC1CCN(C(=O)CC(NC(=O)c2ccc(N)cc2)c2ccccc2)CC1 (stereo unspecified) | 2200 | 0.19 | –
Cc1nc2cnccc2n1CC1CCN(C(=O)/C=C(/c2ccccc2)c2ccc(N)cc2)CC1 | 8 | 0.029 | –
Cc1nc2cnccc2n1CC1CCN(C(=O)CC(Nc2ccc(N)cc2)c2ccccc2)CC1 (stereo unspecified) | 29 | 0.11 | –
CCOC(=O)[C@H](CC(C)C)N(Cc1cccc(N)c1)S(=O)(=O)c1ccc(Cn2c(C)nc3cnccc32)cc1 | 17 | 0.043 | –

Continued, in another order:

IC50 (Oryctolagus cuniculus) [nM] | SMILES | ED50 (Rattus norvegicus [1]) [mg/kg] | also measured
12 | CCOC(=O)[C@H](CC(C)C)N(Cc1ccc(N)cc1)S(=O)(=O)c1ccc(Cn2c(C)nc3cnccc32)cc1 | – | –
1200 | Cc1nc2cnccc2n1CC1CCN(C(=O)/C=C/c2ccc(N)cc2)CC1 | 1.23 | –
32 | CCOC(=O)[C@H](Cc1ccc(N)cc1)NC(=O)N1CCC(Cn2c(C)nc3cnccc32)CC1 | 1.13 | –
120 | Cc1nc2cnccc2n1Cc1ccc(S(=O)(=O)N[C@@H](CC(C)C)C(=O)NCc2ccc(N)cc2)cc1 | – | ED50 (Rattus norvegicus [2]): 0.075 mg/kg
> 200000 | O=C(O)c1cc(/N=N/c2ccc(S(=O)(=O)Nc3ccccn3)cc2)ccc1O [SULFASALAZINE] | – | Animals (Rattus norvegicus [3]): 62.5%; Colonic weight (Rattus norvegicus [4]): 154.4 mg/cm; Activity (Rattus norvegicus [5]): 683.3 U (g of tissue)-1; Damage score (Rattus norvegicus [6]): 8 0-10
7300 | Cc1nc2cnccc2n1CC1CCN(C(=O)/C=C(\c2ccccc2)c2ccc(/N=N\c3ccc(O)c(C(=O)O)c3)cc2)CC1 | – | –
4100 | Cc1nc2cnccc2n1CC1CCN(C(=O)/C=C(/c2ccccc2)c2ccc(/N=N\c3ccc(O)c(C(=O)O)c3)cc2)CC1 | 2.81 | Animals (Rattus norvegicus [3]): <25%; Colonic weight (Rattus norvegicus [4]): <149.6 mg/cm; Activity (Rattus norvegicus [5]): <445.9 U (g of tissue)-1; Damage score (Rattus norvegicus [6]): <7.5 0-10; Production (Rattus norvegicus [7]): <4.5 ng (g of tissue)-1
74 | CCOC(=O)C(CC(=O)N1CCC(Cn2c(C)nc3cnccc32)CC1)c1ccc(N)cc1 (stereo unspecified) | 0.56 | –
740 | CCOC(=O)[C@H](Cc1ccc(N)cc1)NS(=O)(=O)c1ccc(Cn2c(C)nc3cnccc32)cc1 | – | ED50 (Rattus norvegicus [2]): 0.19 mg/kg
16 | CCOC[C@H](CC(C)C)N(Cc1ccc(N)cc1)S(=O)(=O)c1ccc(Cn2c(C)nc3cnccc32)cc1 | – | –
1270 | Cc1nc2cnccc2n1CC1CCN(C(=O)CN(C)C(=O)c2ccc(N)cc2)CC1 | – | –
5 | Cc1nc2cnccc2n1CC1CCN(C(=O)/C=C(\c2ccccc2)c2ccc(N)cc2)CC1 | 0.01 | –
> 200000 | O=C(O)CCNC(=O)c1ccc(/N=N/c2ccc(O)c(C(=O)O)c2)cc1 [BALSALAZIDE] | – | –
11 | Cc1nc2cnccc2n1CC1CCN(C(=O)CC(C)c2ccc(N)cc2)CC1 (stereo unspecified) | 0.24 | –

From ChEMBL document CHEMBL1134776, “Novel azo derivatives as prodrugs of 5-aminosalicylic acid and amino derivatives with potent platelet activating factor antagonist activity” (J Med Chem, 2001)
